The nature of series [1]: Partition coefficient (logP) (HPLC). The series is classed as physicochemical. The conditions noted are these: octanol/water.
The target of series [2] is Glutamate NMDA receptor. As to the kind of experiment: Binding affinity towards PCP site of the NMDA receptor was measured by displacement of […] in […]. The series is classed as tissue-based, Brain.
The next series is filed under the species Mus musculus. The series can be described thus: Testing for ataxia was done by using an inverted screen technique. The series is classed as functional. The gist of the method:
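Inverted-screen test in CF-1 mice (22-28 g), scored 5 min after retrobulbar test agent in 0.9% saline (5 mL/kg), immediately before NMDA injection.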

Series [3] concerns the target T1, Glutamate NMDA receptor (Rattus norvegicus) (UniProt P35439+Q00959+Q00960+Q00961+Q62645+Q8VHN2+Q9R1M7). The series can be described thus: Evaluated in vivo for its NMDA antagonist activity by the inhibition of NMDA-induced lethality in mice. The series is classed as functional, organism-based. The conditions noted are these: Mus musculus; target entry is the homologue from another species. The gist of the method:
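CF-1 mice, 22-28 g. Test agent or vehicle (0.9% saline, 5 mL/kg) was given by retrobulbar injection 5 min before a 25 mg/kg NMDA bolus given retrobulbar in the other eye. Endpoint was prevention of lethality.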

For series [4], the target named is Glutamate NMDA receptor. The series can be described thus: Ability to inhibit glutamate induced accumulation of [45 [Ca2+]] in cultured rat cortical neurons. The series is classed as functional. The gist of the method: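 Fetal rat cortical hemisphere dissociated cultures used on day 14-16 after plating. Medium was serum- and Mg-free HBSS with 1.4 mM CaCl2, pH 7.4 (35 mM bicarbonate), 37 °C, 5% CO2. Cells were exposed 30 min to 100 μM L-glutamate (final) plus [45Ca2+] (2 μCi/mL) ± test agent, washed with saline, lysed, and counted. Baseline was subtracted.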

The nature of series [5]: Partition coefficient was measured using a standard shake flask (SF) method at pH 7.4. The series is classed as physicochemical. The conditions noted are these: octanol/water. The gist of the method: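 Shake-flask partitioning at pH 7.4.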
The target of series [6] is T1, Glutamate NMDA receptor (Rattus norvegicus). As to the kind of experiment: Percent inhibition at PCP site of NMDA receptor complex was measured by displacement of […] in whole rat brain homogenate at 10 E-7 M. The series is classed as tissue-based. The essentials:
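[3H]TCP displacement from rat brain membrane preparation (cortical membranes in the methods; whole-brain homogenate in the assay description), following a previously published procedure.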

30 molecules from ChEMBL document CHEMBL1126730, “Synthesis and pharmacological evaluation of 4a-phenanthrenamine derivatives acting at the phencyclidine binding site of the N-methyl-D-aspartate receptor complex” (J Med Chem, 1993) can be followed below.

Bounds are passed on as bounds.

Usually logP stands for the decadic logarithm of the partition coefficient of the neutral form, usually between octanol and water. A low value points to a more hydrophilic compound. Broadly, the IC50 is the concentration at which inhibition is half-maximal. A lower IC50 goes with greater potency. In general, ED50 refers to the midpoint of the dose-response relation. Higher therefore signals a need for a large dose. For orientation: logD means lipophilicity at a set pH, counting ionised and neutral species. The low end stands for lower lipophilicity, the high end for higher lipophilicity. In turn, `NC12CCCCC1CCc1sccc12` (stereo unspecified) displayed a lipophilicity (logP) in series [1] of 3.02. Also, the IC50 turned out to be 43 nM at Glutamate NMDA receptor [2] and 1570 nM at Glutamate NMDA receptor [4]. The same molecule displayed an Ataxia in the series filed under Mus musculus of 3 mg/kg. Also, the 50% effective dose (ED50) in series [3] amounted to 0.97 mg/kg. Moreover, in series [5], the log distribution coefficient (logD) was 0.66.

In series [1], `NC12CCCCC1CCc1ccccc12` (stereo unspecified) returned a log partition coefficient (logP) of 2.92. Also, the figures for the IC50 on Glutamate NMDA receptor [2] and on Glutamate NMDA receptor [4] were 25.4 nM and 370 nM, respectively. Further, in the series listed under Mus musculus, the Ataxia is 0.55 mg/kg.

Turning to `C[C@]12N[C@H](Cc3ccccc31)c1ccccc12` [DIZOCILPINE], the Ataxia in the series listed under Mus musculus was determined as 0.3 mg/kg.

With `NC1c2ccccc2CCC12CCCCC2` (stereo unspecified), the IC50 at Glutamate NMDA receptor [2] stood at 3400 nM.

Broadly, the inhibition is the share of the control response that was lost under treatment. Read a high inhibition as a response far below the control. Molecule `CC1(N)c2ccccc2CCC12CCCC2` (stereo unspecified) registered an inhibition in series [6] of 5%.

For `COc1ccc2c(c1)C1(N)CCCCC1CC2` (stereo unspecified), the IC50 at Glutamate NMDA receptor [2] worked out at 18 nM; against Glutamate NMDA receptor [4] it was 440 nM. In the series filed under Mus musculus, this molecule displayed an Ataxia of 1.3 mg/kg. In addition, the ED50 in series [3] is 1.2 mg/kg.

In series [1], `CNC12CCCCC1CC(O)c1ccccc12` (stereo unspecified) gave a log partition coefficient (logP) of 1.84. On Glutamate NMDA receptor [2], this molecule showed an IC50 of 1490 nM. For the same molecule, in series [5], the logD was found to be 0.73.

On to `NC1c2ccccc2CCC12CCCC2` (stereo unspecified), for which the inhibition in series [6] was 8%.

Turning to `CC1CC2CCCCC2(N)c2ccccc21` (stereo unspecified), the logP in series [1] was 3.59. Also, the IC50 on Glutamate NMDA receptor [2] amounted to 508 nM. Besides, in series [5], the log distribution coefficient (logD) turned out to be 1.61.

Take `CNC12CCCCC1CC(C)c1ccccc12` (stereo unspecified): the IC50 on Glutamate NMDA receptor [2] came out at 317 nM.

`CN[C@@]12CCCCC1CSc1ccccc12` (stereo partly specified) displayed an IC50 on Glutamate NMDA receptor [2] of 199 nM.

For the molecule `CN[C@]12CCCCC1CCc1ccccc12` (stereo partly specified), the IC50 at Glutamate NMDA receptor [2] is 7.47 nM; at Glutamate NMDA receptor [4] it was 180 nM. This molecule displayed an Ataxia in the series filed under Mus musculus of 0.18 mg/kg. This molecule returned an ED50 in series [3] of 0.39 mg/kg.

Regarding `CN[C@]12CCCCC1Cc1ccccc12` (stereo partly specified), the IC50 at Glutamate NMDA receptor [2] is 10.1 nM; on Glutamate NMDA receptor [4] it was 120 nM. In series [3], the 50% effective dose (ED50) is 0.1 mg/kg.

`CCNC12CCCCC1CSc1ccccc12` (stereo unspecified) came in with an IC50 at Glutamate NMDA receptor [2] of 523 nM.

Molecule `NC12CC=CCC1CCc1ccccc12` (stereo unspecified) came in with a logP in series [1] of 2.75. Besides, the concentration for half-maximal inhibition (IC50) on Glutamate NMDA receptor [2] was determined as 87.5 nM; at Glutamate NMDA receptor [4], 2350 nM. This molecule also displayed an Ataxia in the series filed under Mus musculus of less than 1 mg/kg. In addition, in series [3], the ED50 stood at 4.2 mg/kg.

Turning to `NC12CCCCC1CCc1ccc(O)cc12` (stereo unspecified), the IC50 at Glutamate NMDA receptor [2] was 7.5 nM; on Glutamate NMDA receptor [4], 520 nM. This molecule also registered an Ataxia in the series filed under Mus musculus of 3 mg/kg. The 50% effect level in series [3] (ED50) was put at a dose of 5.5 mg/kg.

`CNC12CCCCC1Sc1ccccc12` (stereo unspecified): in series [3], the ED50 was 0.41 mg/kg. Moreover, at Glutamate NMDA receptor [4], the half-inhibitory concentration (IC50) came out at 210 nM.

As to `CNC12CC=CCC1CCc1ccccc12` (stereo unspecified), the logP in series [1] came to 3.07. Also, the IC50 amounted to 27.3 nM at Glutamate NMDA receptor [2] and 400 nM on Glutamate NMDA receptor [4]. The Ataxia in the series filed under Mus musculus worked out at 0.6 mg/kg. The molecule further yielded a median effective dose (ED50) in series [3] of 1.8 mg/kg.

`CC1(C)CC2CCCCC2(N)c2ccccc21` (stereo unspecified): the IC50 at Glutamate NMDA receptor [2] amounted to 37000 nM.

Turning to `CNC12CC=CCC1CCc1ccc(OC)cc12` (stereo unspecified), the 50% inhibitory concentration (IC50) was determined as 21 nM on Glutamate NMDA receptor [2] and 410 nM at Glutamate NMDA receptor [4]. Besides, in the series filed under Mus musculus, the Ataxia stood at 1 mg/kg. Further, in series [3], the 50% effective dose (ED50) turned out to be 4.1 mg/kg.

As to `CNC12CCCCC1CCc1ccccc12` (stereo unspecified), the logP in series [1] was 3.25. Besides, the IC50 came to 14.7 nM on Glutamate NMDA receptor [2] and 310 nM against Glutamate NMDA receptor [4]. The Ataxia in the series listed under Mus musculus was 0.44 mg/kg. In addition, in series [3], the ED50 was 0.54 mg/kg.

Turning to `COc1ccc2c(c1)C1(N)CC=CCC1CC2` (stereo unspecified), the results for the IC50 on Glutamate NMDA receptor [2] and at Glutamate NMDA receptor [4] were 46 nM and 850 nM, respectively. For the same molecule, in the series listed under Mus musculus, the Ataxia turned out to be 2.1 mg/kg. In series [3], this molecule showed a median effective dose (ED50) of 2.1 mg/kg.

The molecule `CNC12CCCCC1CCc1ccc(O)cc12` (stereo unspecified) gave a logP in series [1] of 2.56. Moreover, the IC50 came out at 2.07 nM on Glutamate NMDA receptor [2] and 64 nM on Glutamate NMDA receptor [4]. Besides, the Ataxia in the series filed under Mus musculus was determined as 0.58 mg/kg. For the same molecule, the ED50 in series [3] is 0.89 mg/kg. In series [5], the pH-dependent lipophilicity (logD) came out at 0.31.

The molecule `CNC12CCCCC1CCc1ccc(OC)cc12` (stereo unspecified) gave a logP in series [1] of 3.75. The IC50 on Glutamate NMDA receptor [2] came out at 5.8 nM; against Glutamate NMDA receptor [4], 1110 nM. The Ataxia in the series filed under Mus musculus worked out at 0.4 mg/kg. This molecule yielded an ED50 in series [3] of 1 mg/kg. Further, the pH-dependent lipophilicity (logD) in series [5] was found to be 1.51.

For the molecule `NC12CCCCC1CCc1ccccc12` (single isomer, unassigned; form 2), the concentration for half-maximal inhibition (IC50) at Glutamate NMDA receptor [2] was 113 nM; against Glutamate NMDA receptor [4] it was 2250 nM. In the series filed under Mus musculus, this molecule had an Ataxia of less than 3 mg/kg.

On to `CC1CC2CC=CCC2(N)c2ccccc21` (stereo unspecified), for which, in series [1], the logP was found to be 3.4. Moreover, the IC50 at Glutamate NMDA receptor [2] was 2460 nM. The logD in series [5] stood at 1.89.

As to `CNC1c2ccccc2CCC12CCCC2` (stereo unspecified), in series [6], the inhibition amounted to 8%.

In series [3], `NC12CCCCC1CCc1ccccc12` (single isomer, unassigned; form 1) gave an ED50 of 1.3 mg/kg.

In turn, `NC12CC=CCC1COc1ccccc12` (stereo unspecified) returned an IC50 on Glutamate NMDA receptor [2] of 399 nM.

Molecule `CN[C@]12CCCCC1CSc1ccccc12` (stereo partly specified) displayed an IC50 at Glutamate NMDA receptor [2] of 30 nM.
